As usually defined, the IC50 is the concentration at which inhibition is half-maximal. As a reminder, the inhibition is how much of the control response was suppressed. For orientation: Kd means the concentration at which binding is half-saturated.

The structures appear in SMILES notation. Active and inactive are the calls of the source. No cut-off for these calls is given here.

In assay [1] the target is T1, Coagulation factor XI (Homo sapiens, UniProt P03951). Nature of the assay: Activation of full-length human factor-11a-mediated S-2366 hydrolysis at 300 uM preincubated for 10 mins followed by substrate addition by spectrophotometric analysis relative to control. Set-up: scale not given: the % may be the effect or the level left. The procedure, abridged:
(§1)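 Single-point screen: inhibitor (300 μM final) incubated with fXIa (0.765 nM final) in 0.05 M Tris-HCl pH 7.4, 0.15 M NaCl, 0.1% PEG8000, 0.02% Tween80, 10 min at 37 °C. S-2366 then added (330 μM final) and the initial rate taken from A405 rise (<10% conversion). Residual activity (%) is the rate ratio with versus without inhibitor. At least duplicate; mean ± SD.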

Assay [2] concerns the target T1, Coagulation factor XI. Nature of the assay: Inhibition of full-length human factor-11a-mediated S-2366 hydrolysis preincubated for 10 mins followed by substrate addition by spectrophotometric analysis relative to control. Summed up: (§2)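 Dose-response run in the same Tris pH 7.4 buffer with NaCl, PEG8000 and Tween80. Serial 2/3 or 5/6 inhibitor dilutions were preincubated 10 min at 37 °C with fXIa (0.765 nM final). S-2366 was then added (330 μM final) and the initial A405 rate read. Residual activity versus log[I] was fitted to a logistic equation for IC50, Hill slope, YM and Y0. At least two measurements; ± SD.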

Assay [3] deals with T1, Coagulation factor XI. Nature of the assay: Inhibition of full-length human factor-11a-mediated S-2366 hydrolysis preincubated for 10 mins followed by substrate addition by spectrophotometric analysis. The procedure, abridged: as §2
For assay [4], the target named is T1, Coagulation factor XI. Description: Inhibition of full-length human factor-11a-mediated S-2366 hydrolysis assessed as reduction in residual activity at 300 uM preincubated for 10 mins followed by substrate addition by spectrophotometric analysis relative to control. Summed up:
as §1

Assay [5] deals with T1, Coagulation factor XI. Description: Inhibition of full-length human factor-11a-mediated S-2366 hydrolysis at 300 uM preincubated for 10 mins followed by substrate addition by spectrophotometric analysis relative to control. The procedure, abridged:
as §1

The target in assay [6] is T1, Coagulation factor XI. Description: Binding affinity to fluorescein-EGR-labeled human factor-11a by fluorescence spectroscopic analysis. Summed up: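 fXIa active-site labeled with fluorescein-EGR (74 nM) in Tris pH 7.4 buffer without Tween80 at 37 °C. Excitation at 480 nm, emission recorded at 522 nm during ligand titration. ΔF/F0 versus ligand concentration was fitted to a quadratic binding equation to give the dissociation constant.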

Assay [7] deals with T1, Coagulation factor XI.
Assay [8] deals with T1, Coagulation factor XI. Description: Inhibition of human factor-11a catalytic domain-mediated S-2366 hydrolysis preincubated for 10 mins followed by substrate addition by spectrophotometric analysis. Summed up: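 Recombinant fXIa catalytic domain (0.765 nM final) in 0.05 M Tris-HCl pH 7.4, 0.15 M NaCl, 0.1% PEG8000, 0.02% Tween80. Incubated 10 min at 37 °C with serial inhibitor dilutions (2/3 or 5/6 decrements), then S-2366 added to 330 μM final. Initial A405 rate gives residual activity; IC50 from logistic fit versus log[I]; at least two measurements.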

T1 sequence (P03951 19-387 limits assumed): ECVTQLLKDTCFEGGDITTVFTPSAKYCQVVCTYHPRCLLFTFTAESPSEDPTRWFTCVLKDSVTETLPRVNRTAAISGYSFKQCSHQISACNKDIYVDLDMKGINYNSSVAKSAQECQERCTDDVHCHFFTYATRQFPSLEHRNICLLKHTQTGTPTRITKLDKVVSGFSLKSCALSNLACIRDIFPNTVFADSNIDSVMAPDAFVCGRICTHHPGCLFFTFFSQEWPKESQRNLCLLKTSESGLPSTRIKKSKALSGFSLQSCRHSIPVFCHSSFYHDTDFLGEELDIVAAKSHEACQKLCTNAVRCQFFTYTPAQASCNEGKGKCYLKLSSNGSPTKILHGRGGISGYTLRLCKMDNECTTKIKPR
T1 sequence (P03951 388-625 limits assumed): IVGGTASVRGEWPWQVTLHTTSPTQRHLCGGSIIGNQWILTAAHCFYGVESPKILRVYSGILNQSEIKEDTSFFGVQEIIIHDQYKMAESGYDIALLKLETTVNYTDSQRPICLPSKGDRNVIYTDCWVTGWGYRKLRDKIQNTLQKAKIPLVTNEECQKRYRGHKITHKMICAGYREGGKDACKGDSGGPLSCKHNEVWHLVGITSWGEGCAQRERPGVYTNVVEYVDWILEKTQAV

For `O=C(O)C1Cc2cc(OS(=O)(=O)O)c(OS(=O)(=O)O)cc2CN1C(=O)c1cc(OS(=O)(=O)O)c(OS(=O)(=O)O)c(OS(=O)(=O)O)c1` (stereo unspecified), on Coagulation factor XI [1], the Activity is 20%.
In the case of `O=C(Nc1ccc(OS(=O)(=O)O)cc1)c1cccc(N2C(=O)c3ccc(C(=O)Nc4ccc(OS(=O)(=O)O)cc4)cc3C2=O)c1`, the Efficacy at Coagulation factor XI [2] was 100%. Also, inhibition at Coagulation factor XI [3] was half-maximal at 122 µM (IC50). Further, on Coagulation factor XI [4], the Activity was above 50%.
In the same order, the values of `CCOC(=O)c1c(C)oc2cc(OC)c(OCc3oc4cc(OC)c(OCc5oc6cc(OC)c(OCc7oc8cc(OC)c(OS(=O)(=O)O)cc8c7C(=O)OCC)cc6c5C(=O)OCC)cc4c3C(=O)OCC)cc12` are 100%, 99 µM and above 50%.
On the same counts, the results for `CCOC(=O)c1c(C)oc2cc(OC)c(OCc3oc4cc(OC)c(OCc5oc6cc(OC)c(OS(=O)(=O)O)cc6c5C(=O)OCC)cc4c3C(=O)OCC)cc12` are 100%, 6.4 µM and above 50%.
In turn, `CCOC(=O)c1c(COc2cc3c(C(=O)OCC)c(COc4cc5c(C(=O)O)c(C)oc5cc4OC)oc3cc2OC)oc2cc(OC)c(O)cc12` displayed an Efficacy on Coagulation factor XI [2] of 100%. For the same molecule, it took 384 µM to reach half-maximal inhibition at Coagulation factor XI [3] (IC50). Further, on Coagulation factor XI [5], the inhibition worked out at 50%.
In the case of `CCOC(=O)c1c(C)oc2cc(OC)c(OCc3oc4cc(OCC)c(OS(=O)(=O)O)cc4c3C(=O)OCC)cc12`, at Coagulation factor XI [2], the Efficacy came to 100%. For the same molecule, on Coagulation factor XI [3], the IC50 is 7.5 µM. On Coagulation factor XI [6], this molecule came in with a Kd of 4.5 µM. In addition, the Activity at Coagulation factor XI [4] is above 50%.
The molecule `C=CCOC(=O)c1c(C)oc2cc(OC)c(OCc3oc4cc(OC)c(OCc5oc6cc(OC)c(OS(=O)(=O)O)cc6c5C(=O)OCC)cc4c3C(=O)OCC)cc12` displayed an Efficacy at Coagulation factor XI [2] of 100%. On Coagulation factor XI [3], this molecule came in with an IC50 of 29.9 µM. For the same molecule, the Activity at Coagulation factor XI [4] was above 50%.
On the same counts, the results for `CCOC(=O)c1c(C)oc2cc(OC)c(OCc3oc4cc(OC)c(OCc5oc6cc(OC(C)C)c(OS(=O)(=O)O)cc6c5C(=O)OCC)cc4c3C(=O)OCC)cc12` are 100%, 47.2 µM and above 50%.
On the same counts, the results for `CCOC(=O)c1c(C)oc2cc(OC)c(OCc3oc4cc(OC)c(OCc5oc6cc(OC)c(OS(=O)(=O)O)cc6c5C(=O)OC)cc4c3C(=O)OCC)cc12` are 100%, 14.9 µM and above 50%.
On to `CCOC(=O)c1c(C)oc2cc(OC)c(OCc3oc4cc(OC)c(OCc5oc6cc(OCC)c(OS(=O)(=O)O)cc6c5C(=O)OCC)cc4c3C(=O)OCC)cc12`, for which, on Coagulation factor XI [7], the KSV is 2.3. This molecule also displayed an Efficacy at Coagulation factor XI [2] of 100%. Also, the IC50 was 0.82 µM at Coagulation factor XI [3] and 49 µM against Coagulation factor XI [8]. Besides, on Coagulation factor XI [6], binding was put at a Kd of 1.2 µM. For the same molecule, the Activity at Coagulation factor XI [4] is above 50%.
For `CCOC(=O)c1c(C)oc2cc(OC)c(OCc3oc4cc(OC)c(OCc5oc6cc(OS(=O)(=O)O)c(OC)cc6c5C(=O)OCC)cc4c3C(=O)OCC)cc12`, the inhibition result at Coagulation factor XI [5] was “inactive”.
`N#Cc1c(SCC(=O)c2cccc(OS(=O)(=O)O)c2OS(=O)(=O)O)nc([N+](=O)[O-])c(C#N)c1-c1ccc(Oc2ccccc2)cc1` gave an Efficacy at Coagulation factor XI [2] of 100%. On Coagulation factor XI [3], the concentration for half-maximal inhibition (IC50) was 109 µM. Further, the Activity on Coagulation factor XI [4] is above 50%.
Regarding `O=C(c1cc(OS(=O)(=O)O)cc(OS(=O)(=O)O)c1)N1CCc2cc(OS(=O)(=O)O)c(OS(=O)(=O)O)cc2C1`, at Coagulation factor XI [1], the Activity was 20%.
On the same count and under the same terms, the same measure for `CCOC(=O)C1Cc2cc(OS(=O)(=O)O)c(OS(=O)(=O)O)cc2CN1C(=O)c1ccc(OS(=O)(=O)O)c(OS(=O)(=O)O)c1` (stereo unspecified): 20%.
On to `CCOC(=O)c1c(COc2cc3c(C(=O)O)c(C)oc3cc2OC)oc2cc(OC)c(OCc3oc4cc(OC)c(OS(=O)(=O)O)cc4c3C(=O)OCC)cc12`, for which the Efficacy at Coagulation factor XI [2] amounted to 100%. Moreover, on Coagulation factor XI [3], the IC50 was 29.9 µM. The Activity on Coagulation factor XI [4] is above 50%.
Turning to `CCOC(=O)c1c(C)oc2cc(OCc3oc4cc(OC)c(OS(=O)(=O)O)cc4c3C(=O)OCC)c(OC)cc12`, at Coagulation factor XI [5], the inhibition entry was “inactive”.
With `O=C(c1cc(OS(=O)(=O)O)c(OS(=O)(=O)O)c(OS(=O)(=O)O)c1)N1CCc2cc(OS(=O)(=O)O)c(OS(=O)(=O)O)cc2C1`, the Activity on Coagulation factor XI [1] stood at 20%.
As to `COC(=O)c1c(C)oc2cc(OC)c(OCc3oc4cc(OC)c(OS(=O)(=O)O)cc4c3C(=O)OC)cc12`, on Coagulation factor XI [2], the Efficacy was found to be 100%. In addition, the IC50 at Coagulation factor XI [3] came to 9.7 µM. The Activity on Coagulation factor XI [4] is above 50%.

For the origin of these results see ChEMBL document CHEMBL3259627, “Allosteric inhibition of human factor XIa: discovery of monosulfated benzofurans as a class of promising inhibitors” (J Med Chem, 2014).
